Laboratory results: ChEMBL document CHEMBL1137939, “Manipulation of kinetic profiles in 2-aryl propionic acid cyclooxygenase inhibitors” (Bioorg Med Chem Lett, 2004)

Target: T1, Prostaglandin G/H synthase 1 (Ovis aries, UniProt P05979)
T1 sequence (P05979 whole entry): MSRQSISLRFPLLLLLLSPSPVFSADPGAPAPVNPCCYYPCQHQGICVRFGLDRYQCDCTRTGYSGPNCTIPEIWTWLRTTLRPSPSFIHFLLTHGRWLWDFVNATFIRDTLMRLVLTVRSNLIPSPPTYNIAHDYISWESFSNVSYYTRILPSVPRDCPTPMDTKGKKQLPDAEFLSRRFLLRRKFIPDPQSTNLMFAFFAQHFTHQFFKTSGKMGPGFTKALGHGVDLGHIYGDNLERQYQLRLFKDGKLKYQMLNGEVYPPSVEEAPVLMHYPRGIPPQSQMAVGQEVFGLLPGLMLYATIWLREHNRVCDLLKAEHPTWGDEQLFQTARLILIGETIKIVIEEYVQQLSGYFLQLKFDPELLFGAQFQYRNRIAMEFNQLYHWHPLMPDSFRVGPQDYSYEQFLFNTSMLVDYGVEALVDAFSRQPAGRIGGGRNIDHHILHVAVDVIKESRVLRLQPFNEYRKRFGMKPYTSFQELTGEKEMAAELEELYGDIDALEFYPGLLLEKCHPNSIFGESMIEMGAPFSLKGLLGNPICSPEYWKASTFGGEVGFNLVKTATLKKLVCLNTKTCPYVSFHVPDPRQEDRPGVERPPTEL
Assay: Reversible competitive inhibition of prostaglandin G/H synthase 1
Method in brief: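 Ovine seminal vesicle COX-1, purified to >95% (Coomassie SDS-PAGE) and hematin-reconstituted. Coupled cyclooxygenase-peroxidase assay at 22 °C in 0.1 M Tris–HCl pH 8.0, read as TMPD oxidation after arachidonic acid start. Initial rates were taken because the enzyme auto-inactivates. Hydrogen-peroxide-initiated controls checked for peroxidase inhibition.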

SMILES	IC50
COC(=O)C(C)c1ccc(-c2ccccc2)cc1 (stereo not given)	28.5 µM
CC(C)Cc1ccc(C(C)C(=O)O)cc1Br (stereo not given)	0.11 µM
CC(C(N)=O)c1ccc(-c2ccccc2)c(F)c1 (stereo not given)	8.3 µM
CNC(=O)C(C)c1ccc(-c2ccccc2)cc1 (stereo not given)	19.5 µM
CC(C(=O)N(C)C)c1ccc(-c2ccccc2)cc1 (stereo not given)	4.8 µM
CC(C(N)=O)c1ccc(-c2ccccc2)cc1 (stereo not given)	64.5 µM
CC(C)Cc1ccc(C(C)C(=O)O)cc1[N+](=O)[O-] (stereo not given)	59 µM
CNC(=O)C(C)c1ccc(-c2ccccc2)c(F)c1 (stereo not given)	24 µM
COC(=O)C(C)c1ccc(-c2ccccc2)c(F)c1 (stereo not given)	210 µM
CC(C(=O)N(C)C)c1ccc(-c2ccccc2)c(F)c1 (stereo not given)	215 µM
